From ChEMBL document CHEMBL1128478, “Structure-activity relationships of the potent combined endothelin-A/endothelin-B receptor antagonist Ac-DDip16-Leu-Asp-Ile-Ile-Trp21: development of endothelin-B receptor selective antagonists” (J Med Chem, 1995)
Numbered stars: 1 amine (or outer) side, 2 acyl side, 3 side chain; on linkers, the order of the positions; unused ones are H or OH. Square brackets hold non-standard residues; d marks the D form. Peptide text beside a SMILES is read from it. * marks the point of attachment. Dip = N[C@H](C(=O)O)C(c1ccccc1)c1ccccc1; NHcHex = C1CCC(N*)CC1; CO = O=C([*:1])[*:2]; Piv = CC(C)(C)C(=O)*; Propionyl = CCC(=O)*; Bz = O=C(c1ccccc1)*; Ms = CS(=O)(=O)*

What was measured:
[1] = target: T1, Endothelin receptor type B (Homo sapiens, UniProt P24530); test: Binding affinity measured in CHO cells stably transfected with the human endothelin B receptor; type: cell-based
T1 sequence (P24530 whole entry): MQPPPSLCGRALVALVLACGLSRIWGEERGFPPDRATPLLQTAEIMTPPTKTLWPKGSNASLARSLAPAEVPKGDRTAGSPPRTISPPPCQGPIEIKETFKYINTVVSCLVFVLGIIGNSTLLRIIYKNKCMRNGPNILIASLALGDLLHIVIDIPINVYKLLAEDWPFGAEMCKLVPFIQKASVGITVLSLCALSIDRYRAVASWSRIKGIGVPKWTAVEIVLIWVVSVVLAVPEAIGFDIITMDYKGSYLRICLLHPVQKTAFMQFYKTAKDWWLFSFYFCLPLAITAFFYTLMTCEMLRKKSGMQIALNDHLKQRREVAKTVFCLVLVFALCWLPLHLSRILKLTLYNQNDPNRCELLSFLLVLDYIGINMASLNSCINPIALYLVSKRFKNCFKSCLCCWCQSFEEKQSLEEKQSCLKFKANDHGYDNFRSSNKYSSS
Procedure, shortened: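 Membranes come from confluent CHO-K1 clones stably expressing human ETB, grown in DME/F12 with 10% FCS and G418 0.5 mg/mL. Specific binding fitted by nonlinear least squares. Triplicate points per IC50.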

[2] = Relative affinities for rat endothelin B receptor and human endothelin B receptor; design: reference not given here
[3] = target: T2, Endothelin receptor type B (Rattus norvegicus, UniProt P21451); test: Binding affinity against endothelin B receptor rat cerebellar membranes.
T2 sequence (P21451 whole entry): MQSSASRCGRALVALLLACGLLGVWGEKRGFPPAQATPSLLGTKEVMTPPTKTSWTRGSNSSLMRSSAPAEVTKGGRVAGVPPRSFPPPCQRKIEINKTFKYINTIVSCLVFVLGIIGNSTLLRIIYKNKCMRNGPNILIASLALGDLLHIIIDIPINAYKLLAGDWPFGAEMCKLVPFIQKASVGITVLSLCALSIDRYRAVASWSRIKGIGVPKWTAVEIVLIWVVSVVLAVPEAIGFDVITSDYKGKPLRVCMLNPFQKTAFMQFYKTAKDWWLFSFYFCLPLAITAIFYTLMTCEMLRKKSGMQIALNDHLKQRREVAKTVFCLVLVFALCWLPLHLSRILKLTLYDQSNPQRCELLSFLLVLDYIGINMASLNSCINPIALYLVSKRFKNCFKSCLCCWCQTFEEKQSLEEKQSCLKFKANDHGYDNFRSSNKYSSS

[4] = Relative affinities against endothelin A receptor (rabbit) and endothelin B receptor (rat); design: reference not given here
[5] = target: T2, Endothelin receptor type B; test: Inhibition of SRTX-6c stimulated arachidonic acid release in CHO cells expressing recombinant rat ET- B receptors
[6] = target: T2, Endothelin receptor type B; test: Inhibition of SRTX-6c stimulated arachidonic acid release in CHO cells expressing rat ET- B receptors

## CC[C@H](C)[C@H](NC(=O)[C@H](CCCCN)NC(=O)[C@H](CC(C)C)NC(=O)C(NC(C)=O)C(c1ccccc1)c1ccccc1)C(=O)N[C@H](C(=O)N[C@@H](Cc1c[nH]c2ccccc12)C(=O)O)[C@@H](C)CC (single isomer, unassigned)
[1]
  IC50: > 10000 nM

## CC[C@H](C)[C@H](NC(=O)[C@H](Cc1ccccc1)NC(=O)[C@H](CC(=O)O)NC(=O)[C@H](CC(C)C)NC(=O)[C@@H](NC(C)=O)C(c1ccccc1)c1ccccc1)C(=O)N[C@@H](Cc1c[nH]c2ccccc12)C(=O)O (Ac-[Dip]LDFIW-OH)
[2]
  Ratio: 16
[3]
  IC50: 56 nM
[1]
  IC50: 900 nM

## CC[C@H](C)[C@H](NC(=O)[C@H](CC(=O)O)NC(=O)[C@H](CC(C)C)NC(=O)[C@@H](NS(C)(=O)=O)C(c1ccccc1)c1ccccc1)C(=O)N[C@H](C(=O)N[C@@H](Cc1c[nH]c2ccccc12)C(=O)O)[C@@H](C)CC (Ms-[Dip]LDIIW-OH)
[4]
  Ratio: 2.1
[5]
  IC50: 1300 nM
[3]
  IC50: 260 nM

## CC[C@H](C)[C@H](NC(=O)[C@H](CC(=O)O)NC(=O)[C@H](CCCNC(=N)N)NC(=O)[C@@H](NC(C)=O)C(c1ccccc1)c1ccccc1)C(=O)N[C@H](C(=O)N[C@@H](Cc1c[nH]c2ccccc12)C(=O)O)[C@@H](C)CC
[2]
  Ratio: 59

## CC[C@H](C)[C@H](NC(=O)[C@H](CC(=O)O)NC(=O)[C@H](CC(C)C)NC(=O)[C@@H](NC(=O)c1ccccc1)C(c1ccccc1)c1ccccc1)C(=O)N[C@H](C(=O)N[C@@H](Cc1c[nH]c2ccccc12)C(=O)O)[C@@H](C)CC (Bz-[Dip]LDIIW-OH)
[6]
  IC50: 290 nM
[4]
  Ratio: 210
[2]
  Ratio: 147
[3]
  IC50: 30 nM
[1]
  IC50: 4400 nM

## CC[C@H](C)[C@H](NC(=O)[C@H](CC(=O)O)NC(=O)[C@H](CC(C)C)NC(=O)[C@@H](NC(=O)C(C)(C)C)C(c1ccccc1)c1ccccc1)C(=O)N[C@H](C(=O)N[C@@H](Cc1c[nH]c2ccccc12)C(=O)O)[C@@H](C)CC (Piv-[Dip]LDIIW-OH)
[6]
  IC50: 890 nM
[4]
  Ratio: 25
[3]
  IC50: 400 nM

## CC[C@H](C)[C@H](NC(=O)[C@H](CC(=O)O)NC(=O)[C@H](CCCNC(=N)N)NC(=O)[C@H](NC(C)=O)C(c1ccccc1)c1ccccc1)C(=O)N[C@H](C(=O)N[C@@H](Cc1c[nH]c2ccccc12)C(=O)O)[C@@H](C)CC
[3]
  IC50: 10 nM
[1]
  IC50: 590 nM

## CC[C@H](C)[C@H](NC(=O)[C@H](CC(=O)O)NC(=O)[C@H](CC(C)C)NC(=O)[C@@H](NC(=O)NC1CCCCC1)C(c1ccccc1)c1ccccc1)C(=O)N[C@H](C(=O)N[C@@H](Cc1c[nH]c2ccccc12)C(=O)O)[C@@H](C)CC ({NHcHex-CO}-[Dip]LDIIW-OH)
[6]
  IC50: 210 nM
[4]
  Ratio: 29.4
[3]
  IC50: 68 nM

## CCC(=O)N[C@H](C(=O)N[C@@H](CC(C)C)C(=O)N[C@@H](CC(=O)O)C(=O)N[C@H](C(=O)N[C@H](C(=O)N[C@@H](Cc1c[nH]c2ccccc12)C(=O)O)[C@@H](C)CC)[C@@H](C)CC)C(c1ccccc1)c1ccccc1 (Propionyl-[Dip]LDIIW-OH)
[6]
  IC50: 220 nM
[4]
  Ratio: 3.8
[3]
  IC50: 260 nM

## CC[C@H](C)[C@H](NC(=O)[C@H](CCC(=O)O)NC(=O)[C@H](CC(C)C)NC(=O)[C@@H](NC(C)=O)C(c1ccccc1)c1ccccc1)C(=O)N[C@H](C(=O)N[C@@H](Cc1c[nH]c2ccccc12)C(=O)O)[C@@H](C)CC (Ac-[Dip]LEIIW-OH)
[2]
  Ratio: 95
[3]
  IC50: 19 nM
[1]
  IC50: 1800 nM

## CC[C@H](C)[C@H](NC(=O)[C@H](CC(=O)O)NC(=O)[C@H](CC(C)C)NC(=O)[C@@H](NC(=O)NC)C(c1ccccc1)c1ccccc1)C(=O)N[C@H](C(=O)N[C@@H](Cc1c[nH]c2ccccc12)C(=O)O)[C@@H](C)CC ({NHMe-CO}-[Dip]LDIIW-OH)
[6]
  IC50: 20 nM
[4]
  Ratio: 6.1
[3]
  IC50: 140 nM

## CC[C@H](C)[C@H](NC(=O)[C@H](Cc1ccccc1)NC(=O)[C@H](CC(C)C)NC(=O)[C@@H](NC(C)=O)C(c1ccccc1)c1ccccc1)C(=O)N[C@H](C(=O)N[C@@H](Cc1c[nH]c2ccccc12)C(=O)O)[C@@H](C)CC (Ac-[Dip]LFIIW-OH)
[2]
  Ratio: 17
[3]
  IC50: 60 nM
[1]
  IC50: > 1600 nM
